Compound activity (PubChem)
PTEN del growth = PTEN-deleted cell growth suppression; viability, % at 10 µM; AID 827; HCT116 PTEN-null viability, CellTiter-Glo, 60 h; active compounds read low; actives 1.2% (n = 140,000);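 active = viability at or below a set limit, 4 SD under the median of all tested compounds, cut at about 3.7% in these data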;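 also: PTEN knockout HCT116 line with beta catenin targeted HCT116 as companion control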
Fibroblast inh = blocks proliferation of human lung fibroblasts; LL 47 human lung fibroblast viability, ATP luminescence; active compounds read low; viability, % at 10 µM; actives 1.1% (n = 85,000); AID 719;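 active = viability at or below 50% in the single dose screen; inactive = viability above 50%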;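 also: compound exposure lasted 72 h before the ATP readout; 100% = median luminescence of untreated cell-only wells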
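Test system: LL 47 human lung fibroblasts; Quantity: 1,150 cells/well; Buffer or medium: IMEM plus 15% FBS; Dosing: tenfold compound dosing solution, DMSO at 0.1%; Timing: overnight cell rest, 72 h compound treatment at 37 °C; Detection: ATP-based CellTiter-Glo luminescent readout; Read-out basis: viability percentage against median untreated-cell control; Controls: cell-only wells, no compound.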
H69AR growth 86K = growth inhibitors of human H69AR lung tumor cells; viability, % at 10 µM; actives 6% (n = 85,000); H69AR lung tumor viability, ATP luminescence, 72 h; active compounds read low;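 active = viability at or below 40%; inactive = viability above 40%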;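 also: multidrug resistant small cell line overexpressing MRP-1 efflux transporter; 100% = mean luminescence of untreated control wells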
HUVEC inhibit = inhibitors of human endothelial cell proliferation; HUVEC proliferation, CellTiter-Glo luminescence, 72 h; active compounds read low; viability, % at 10 µM (by protocol); actives 1.1% (n = 86,000); AID 648;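 active = viability at or below 30%; inactive = viability above 30%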;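 also: 100% = median luminescence of DMSO-only cell control wells on each plate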
bCat KO growth = beta-catenin-lacking colon tumor cell growth suppression | HCT116 beta-catenin knockout viability, CellTiter-Glo, 60 h; active compounds read low | viability, % at 10 µM | actives 1.5% (n = 140,000) | AID 818;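 active = viability at or under a set limit, the compound median less 4 SD, cut at about 6% in these data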;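 also: 0% = Hyamine 1622 control at 20 µM and 100% = untreated cell control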
Active calls of the source: *; . = not tested or not shown. The sample as a whole holds a higher share of hits than the screen did.

SMILES	PTEN del growth	Fibroblast inh	H69AR growth 86K	HUVEC inhibit	bCat KO growth
CCC(C)(C)n1nnnc1C(C(C)C)N1CCN(C)CC1 (stereo not drawn)	85.8	99.1	83.4	101.1	91.7
O=c1cc(CN2CCN(C/C=C/c3ccccc3)CC2)c2cc(O)ccc2o1	30.6	98.1	38.8*	75.3	13.6
CCOc1ccc(NC(=O)c2ccccc2NC(=O)CN(C)CC(=O)Nc2ccc(C)cc2)cc1	94.1	86.3	37.5*	67.4	89.9
Cn1c(CCN2CCN(c3ccccc3)CC2)nc2cc(NC(=O)c3ccco3)ccc21	64.7	96.5	21.2*	88.0	78.4
O=C(Nc1c(C(=O)Nc2cccc(F)c2)oc2ccccc12)c1ccc2c(c1)OCO2	73.4	70.9	24.4*	73.9	74.4
Cc1nn(Cc2ccc(F)cc2)c(Cl)c1/C=N/NC(=O)c1cccnc1	99.2	.	.	.	98.8
Cc1cccc2sc(NNC(=O)c3ccc(S(=O)(=O)N4CCc5ccccc5C4)cc3)nc12	4.5	.	.	.	3.7*
Cc1ccccc1NCC(=O)N/N=C/C(Br)=C/c1ccccc1	43.1	70.5	10.5*	30.3	54.7
CCOc1cccc2cc(-c3cn4cc(C)ccc4n3)c(=O)oc12	1.3*	24.2*	.	91.7	1.1*
CCOC(=O)N1CCC(n2c(SCC(=O)N3CCC(C)CC3)nc3ccccc3c2=O)CC1	53.2	104.9	30.3*	87.6	42.5
Cc1ccc(-n2nc3ccc(NC(=O)c4ccc5c(c4)OCO5)cc3n2)cc1	97.4	110.2	45.0	92.8	93.0
O=C(Nc1cnn(C23CC4CC(CC(C4)C2)C3)c1)c1cnn2cccnc12	93.6	100.3	80.9	86.5	93.7
COc1ccc2[nH]c3c(N4CCN(Cc5ccc6c(c5)OCO6)CC4)ncnc3c2c1	8.0	89.5	48.6	54.1	11.3
Cc1cc(NC(=O)C2CC(c3ccc(F)cc3)=NO2)n(-c2ccccc2)n1 (stereo not drawn)	98.7	99.0	102.0	110.7	89.7
CCc1ccc2nc(NC(=O)c3cc(C)on3)sc2c1	24.5	74.9	17.3*	70.8	31.2
COc1ccc(NC(=O)NCCN2CCN(c3cccc(Cl)c3)CC2)cc1	99.5	103.9	86.9	93.3	82.9
Nc1c(Cl)ncnc1N/N=C/c1ccnc2ccccc12	97.3	.	.	.	95.7
O=C(Nc1ccccc1C(F)(F)F)N1CCN(C(c2ccccc2)c2ccccc2)CC1	85.1	85.6	31.5*	69.1	89.3
Cc1ccccc1C(=O)c1cccn1CC(=O)NCCN1CCN(c2cccc(C)c2C)CC1	7.3	73.0	5.2*	6.1*	4.3*
O=c1c(C(c2nnnn2C2CCCCC2)N2CCCCC2)coc2ccc(Cl)cc12 (stereo not drawn)	80.8	93.6	18.2*	63.5	88.6
CCOc1cc2[nH]c(=S)n(CCN3CCC(C)CC3)c(=O)c2cc1OCC	64.3	101.1	58.4	96.1	60.2
c1ccc(-c2cc(-c3nc(-c4cccnc4)no3)c3ccccc3n2)cc1	.	106.7	12.0*	82.8	.
CC(C)(C)c1ccc(Cn2nnc3c(=O)[nH]c(C4CCCN(C(=O)Cc5cccs5)C4)nc32)cc1 (stereo not drawn)	41.0	96.1	16.8*	76.8	80.7
O=C(CNC(=O)c1ccccc1)N/N=C/c1ccc([N+](=O)[O-])o1	21.2	.	.	.	15.2
C=CCn1c(SCC(=O)Nc2ccc(C(=O)OC(C)C)cc2)nnc1-c1cccs1	74.2	30.1*	24.9*	39.3	96.4
SMILES	PTEN del growth	Fibroblast inh	H69AR growth 86K	HUVEC inhibit	bCat KO growth
O=C(Nc1ccccc1NC(=O)NC1CCCCC1)NC1CCCCC1	4.5	51.4	0.6*	3.6*	25.6
Cc1cc2nc(Sc3c([N+](=O)[O-])nc(C)n3Cc3ccccc3)[nH]c2cc1C	2.8*	.	.	.	4.6*
O=C1/C(=C/c2cccnc2)CCC/C1=C\c1cccnc1	1.1*	.	.	.	1.9*
Cc1ccc(-c2nc3cnccn3c2Nc2ccc3c(c2)OCO3)cc1	57.5	91.6	25.3*	77.5	63.0
N#CC(=C1N=c2ccccc2=N1)c1c(O)[nH]c2ccccc12	84.1	.	.	.	86.8
CCc1cc2ccc(C)cc2nc1SCC(=O)N1CCN(C(=O)c2ccco2)CC1	78.0	95.4	36.3*	86.2	72.4
COC(=O)c1[nH]c(C)c(/C(O)=C2\C(=O)C(=O)N(CCN(C)C)C2c2cccs2)c1C (stereo not drawn)	103.1	.	.	.	97.7
Cn1c(SCC(=O)Nc2nc3ccccc3s2)nnc1-c1ccccc1	105.5	96.2	96.8	83.7	94.6
COc1ccccc1-n1c(N)c(C(=O)NCC2CCCO2)c2nc3ccccc3nc21 (stereo not drawn)	67.6	80.2	53.2	64.7	70.7
COc1ccc2oc(C(F)(F)C(F)F)cc(=O)c2c1	116.7	94.8	95.2	94.3	103.2
CCOC(=O)CSc1nc2ccccc2c(=O)n1CCC(=O)NCCc1ccc(OC)c(OC)c1	3.2*	104.2	95.1	92.8	3.2*
COc1ccc(Br)cc1CN(C)C(C)C(=O)Nc1cc([N+](=O)[O-])ccc1OC (stereo not drawn)	54.7	.	.	.	64.0
O=C(NC(=Nc1nc2ccccc2o1)NC(=O)c1ccccc1)c1ccccc1	101.9	.	.	.	90.5
CC(C)(C)C1CCc2c(sc(NC(=O)C3CCCO3)c2C(N)=O)C1 (stereo not drawn)	17.9	.	.	.	13.2
COc1cccc(/C(O)=C/c2nc3ccc(C(=O)NCCc4cccc(C)c4)cc3[nH]c2=O)c1	4.2	.	.	.	7.5
CCc1ccccc1-n1c(SCC(=O)Nc2ccc3c(c2)OCCO3)nc2[nH]ncc2c1=O	87.0	74.8	39.0*	77.1	93.4
CCOc1ccc(/C=N/OC(C)C(=O)NCc2ccc3c(c2)OCO3)cc1 (stereo not drawn)	96.0	.	.	.	93.5
Cc1ccc2nc(-c3ccc(NC(=O)CSc4ccccc4)cc3)[nH]c2c1	7.7	.	.	.	3.2*
CCOC(=O)C1CCN(C(=O)CNS(=O)(=O)c2ccc(Br)s2)CC1	104.2	99.8	87.2	106.3	95.5
Cn1cccc1C(C(=O)NC1CCCCC1)N(C(=O)Cc1cccs1)c1ccc2c(c1)OCO2 (stereo not drawn)	101.4	80.5	28.3*	85.4	100.0
CCC(C)NCC(=O)Nc1sc2c(c1C(N)=O)CCC2 (stereo not drawn)	99.8	.	.	.	102.5
C=CCn1c(SCC(=O)Nc2sccc2C(N)=O)nc2ccc(Cl)cc2c1=O	32.4	84.4	16.5*	57.2	50.6
Cc1ccc(Nc2cc(C)nc(-c3ccccc3O)n2)cc1	56.9	87.6	43.2	70.2	65.7
CC1(C)CC(=O)C(N=Nc2cc(Cl)c(Cl)c(Cl)c2)=C(O)C1	92.6	.	.	.	97.5
Cc1ccc(OCCN2CCN(CC(O)Cn3c4ccccc4c4ccccc43)CC2)cc1 (stereo not drawn)	1.4*	.	.	.	1.2*
